Published values pooled from the literature.
Protocols differ between the studies behind these lines.
Target: Eukaryotic translation initiation factor 2-alpha kinase 1 (EIF2AK1, Homo sapiens, UniProt Q9BQI3)

| SMILES | test | conditions | remaining binding [%] |
| --- | --- | --- | --- |
| COc1ccnn2ncc(-c3ccnc(N(C)C)n3)c12 | binding | 1 µM | 95 |
| O=C(Nc1c[nH]nc1C(=O)NC1CCNCC1)c1cc(F)cc(F)c1 | binding, competition with immobilised ligand | 1 µM | 91 |
| Cc1nc(C2CCN(C(=O)c3ccc(OC(F)(F)F)cc3N)CC2)c2ncc(N3CCN(C)CC3)cc2n1 | cell-free assay, competition with immobilised ligand | 1 µM | 85 |
| C[C@H]1CCN(c2nccc(-c3cnn4ncccc34)n2)C1 | binding | 1 µM | 73 |
| Nc1ncc2c(n1)-c1c([nH]c3ccc(C#CC4CC4)cc13)CCCC2 | binding, competition with immobilised ligand | 1 µM | 80 |
| N[C@H]1CCN(c2nccc(-c3cnn4ncccc34)n2)C1 | binding | 1 µM | 78 |
| C[C@@H](c1ccc(-n2cnc3c(N)ncnc32)cc1)N1CCc2nn(C)c(Cc3ccccc3)c2C1=O | binding, competition with immobilised ligand | 0.1 µM | 66 |
| c1cncc(-c2cccc(Nc3nccc(NC4CCCCC4)n3)c2)c1 | binding, competition with immobilised ligand | 10 µM | 87 |
| CS(=O)(=O)c1cc(C2(NC(=O)c3cncc4c3cnn4-c3ccc(F)cc3)CC2)ccn1 | cell-free assay, competition with immobilised ligand | 1 µM | 73 |
| O=C(c1ccc(Nc2ncc(Cl)c(-c3cc4ccccc4s3)n2)cc1)N1CCC(N2CCCC2)CC1 | binding, competition with immobilised ligand | 1 µM | 90 |
| CN(C)c1ncc(F)c(-c2cnn3ncccc23)n1 | binding | 1 µM | 100 |
| O=C(NCc1ncc(C(F)(F)F)cc1Cl)c1ccc2c(c1)C1(CCS(=O)(=O)CC1)[C@@H](C1CC1)N2S(=O)(=O)c1ccc(F)cc1 | cell-free assay, competition with immobilised ligand | 1 µM | 94 |
| O=C(NCCCN1CCOCC1)c1ccc(Nc2ncc(Cl)c(-c3ccc(Cl)s3)n2)cc1 | binding, competition with immobilised ligand | 1 µM | 97 |
| COc1cnc(Nc2cccc(S(N)(=O)=O)c2)nc1N1CCN(c2ccccc2)C(=O)C1 | binding, competition with immobilised ligand | 1 µM | 89 |
| O=C(NCCCN1CCOCC1)c1ccc(Nc2nccc(-c3cc4ccccc4s3)n2)cc1 | binding, competition with immobilised ligand | 1 µM | 100 |
| F[C@@H]1CCN(c2nccc(-c3cnn4ncccc34)n2)C1 | binding | 1 µM | 100 |
| CS(=O)(=O)N1CCCC(NC(=O)[C@H](CCC2CCCCC2)NC(=O)c2ccc(CNC(=O)c3cnc4ccccn34)cc2)C1 (stereo partly shown) | cell-free assay, competition with immobilised ligand | 0.1 µM | 91 |
| C=CC(=O)N1CCC(C(=O)NCC(=O)N2CCN(c3nc(-c4cnc(N)nc4C(F)F)nc(N4CCOCC4)n3)CC2)CC1 | binding, competition with immobilised ligand | 1 µM | 94 |
| C[C@@H](c1cccc(C#N)c1)n1cc(Cl)cc(C(N)=O)c1=N | cell-free assay, competition with immobilised ligand | 1 µM | 95 |
| c1cnn2ncc(-c3ccnc(N4CCC45COC5)n3)c2c1 | binding | 1 µM | 49 |
| CN1CCN(c2cnc3c(C4CCN(C(=O)c5ccc(OC(F)(F)F)cc5N)CC4)ncnc3c2)CC1 | cell-free assay, competition with immobilised ligand | 1 µM | 100 |
| CC1CCCN1c1nccc(-c2cnn3ncccc23)n1 (stereo not shown) | binding | 1 µM | 100 |
